# Data taken from ChEMBL document CHEMBL1158348, “Aroylpropionic acid based 2,5-disubstituted-1,3,4-oxadiazoles: synthesis and their anti-inflammatory and analgesic activities” (Eur J Med Chem, 2009).
# What was measured:
# Rattus norvegicus [1] = experiment: Antiinflammatory activity in po dosed Wistar rat assessed as inhibition of carrageenan-induced paw odema at dose equivalent to 20 mg/kg of ibuprofen pretreated 30 mins pre-carrageenan challenge measured after 3 hrs; type: functional
# Procedure, shortened: (§1)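 Rats 150–200 g, groups of six. Drug given orally as a suspension in 0.5% w/v aqueous sodium CMC; control group untreated. 30 min later, 0.1 mL of 1% carrageenan injected sub-plantar into the left hind paw. Paw volume measured by plethysmometer before treatment (V0) and at intervals (Vt). Inhibition computed from (Vt−V0) of treated vs control. Values are mean ± S.E.M.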
# Rattus norvegicus [2] = experiment: Antiinflammatory activity in po dosed Wistar rat assessed as inhibition of carrageenan-induced paw odema at dose equivalent to 20 mg/kg of ibuprofen pretreated 30 mins pre-carrageenan challenge measured after 2 hrs; type: functional; procedure, shortened: as §1
# Mus musculus [3] = experiment: Analgesic activity in po dosed Swiss albino mouse assessed as inhibition of acetic acid-induced writhing response at dose equivalent to 20 mg/kg of ibuprofen pretreated 3 hrs before acetic acid challenge; type: functional; set-up: scale not given: the % may be the effect or the level left
# Procedure, shortened: (§2)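 Mice 25–30 g of either sex, groups of six. Drug given orally as a suspension in 0.5% w/v aqueous sodium CMC, 3 h before 1% v/v acetic acid i.p. at 1 mL per 100 g body weight. Writhings counted over 10 min. Protection (%) = 100 − (test/control writhings × 100). Values are mean ± S.E.M., with ANOVA then t-test.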
# Rattus norvegicus [4] = experiment: Gastrointestinal toxicity in po dosed Wistar rat assessed ulcer index at dose equivalent to 60 mg/kg of ibuprofen after 17 hrs; type: organism-based; set-up: dose 60 mg/kg, route oral; conditions: in vivo
# Procedure, shortened: (§3)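 Wistar rats (150–200 g), groups of six, fasted 8 h, then given a single oral dose (60 mg kg-1 ibuprofen or molar equivalent of test compound; control received vehicle only). Sacrificed 17 h later with food and water available. Gastric mucosa examined under 4× binocular magnifier, scored 0–4 by lesion/ulcer number and size. Severity index = treated group mean score minus control mean score.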
# Gastric mucosa [5] = experiment: Inhibition of lipid peroxidation assessed as malondialdehyde level per 100 mg of gastric mucosa isolated from po dosed Wistar rat treated dose equivalent to 60 mg/kg equivalent to ibuprofen by UV spectrophotometry; type: functional
# Procedure, shortened: (§4)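 Rats 150–200 g, groups of six, fasted 8 h, then given a single oral dose and killed 17 h later with food and water available. Gastric mucosa scraped, 100 mg homogenised in ice-cold 1.15% KCl. SDS, pH 3.5 acetate buffer and 0.8% TBA added, heated at 95 °C for 60 min. Extracted with n-butanol/pyridine 15:1, A532 read; MDA in nmol/100 mg tissue.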
# Rattus norvegicus [6] = experiment: Gastrointestinal toxicity in Wistar rat assessed ulcer index at 60 mg/kg, po after 17 hrs; type: organism-based; set-up: dose 60 mg/kg, route oral; conditions: in vivo; procedure, shortened: as §3
# Mus musculus [7] = experiment: Analgesic activity in Swiss albino mouse assessed as inhibition of acetic acid-induced writhing response at 20 mg/kg, po pretreated 3 hrs before acetic acid challenge; type: functional; set-up: scale not given: the % may be the effect or the level left; procedure, shortened: as §2
# Rattus norvegicus [8] = experiment: Antiinflammatory activity in Wistar rat assessed as inhibition of carrageenan-induced paw odema at 20 mg/kg, po pretreated 30 mins pre-carrageenan challenge measured after 8 hrs; type: functional; procedure, shortened: as §1
# Rattus norvegicus [9] = experiment: Antiinflammatory activity in Wistar rat assessed as inhibition of carrageenan-induced paw odema at 20 mg/kg, po pretreated 30 mins pre-carrageenan challenge measured after 3 hrs; type: functional; procedure, shortened: as §1
# Rattus norvegicus [10] = experiment: Antiinflammatory activity in Wistar rat assessed as inhibition of carrageenan-induced paw odema at 20 mg/kg, po pretreated 30 mins pre-carrageenan challenge measured after 4 hrs; type: functional; procedure, shortened: as §1
# Rattus norvegicus [11] = experiment: Antiinflammatory activity in Wistar rat assessed as inhibition of carrageenan-induced paw odema at 20 mg/kg, po pretreated 30 mins pre-carrageenan challenge measured after 2 hrs; type: functional; procedure, shortened: as §1
# Gastric mucosa [12] = experiment: Inhibition of lipid peroxidation assessed as malondialdehyde level per 100 mg of gastric mucosa isolated from Wistar rat treated 60 mg/kg, po by UV spectrophotometry; type: functional; procedure, shortened: as §4
Structure (SMILES),inhibition in vivo (Rattus norvegicus [1]) [%],inhibition in vivo (Rattus norvegicus [2]) [%],Activity (Mus musculus [3]) [%],UI (Rattus norvegicus [4]),Activity (Gastric mucosa [5]) [nmol],other results
O=C(CCc1nnc(-c2ccccc2Cl)o1)c1ccccc1,35.8,26.9,,,,
Cc1ccc(C(=O)CCc2nnc(-c3ccccc3Cl)o2)cc1,57.3,36.2,,,,
Cc1ccc(C(=O)CCc2nnc(COc3ccccc3)o2)c(C)c1,45.7,27.6,,,,
O=C(CCc1nnc(COc2ccc3ccccc3c2)o1)c1ccccc1,51,29.8,,,,
Cc1ccc(C(=O)CCc2nnc(COc3ccccc3)o2)cc1,42,25.3,,,,
Cc1ccc(C(=O)CCc2nnc(-c3ccccc3Cl)o2)c(C)c1,60.5,33.5,56.8,0.89,4.15,
COc1ccc(-c2nnc(CCC(=O)c3ccc(C)cc3C)o2)cc1OC,75.3,58.7,56.1,1.12,5.12,
COc1ccc(-c2nnc(CCC(=O)c3ccc(C)cc3C)o2)cc1,88.9,62.7,66.25,0.65,3.79,
O=C(CCc1nnc(-c2ccc([N+](=O)[O-])cc2)o1)c1ccccc1,62.7,40.9,58.2,0.98,4.95,
COc1ccc(-c2nnc(CCC(=O)c3ccc(C)cc3)o2)cc1,89.5,69.3,69.8,0.7,3.15,
Cc1ccc(C(=O)CCc2nnc(-c3ccccc3)o2)c(C)c1,58,36,,,,
Cc1ccc(C(=O)CCc2nnc(COc3cccc4ccccc34)o2)cc1,37,24,,,,
Cc1ccc(C(=O)CCc2nnc(-c3ccc(Cl)cc3)o2)cc1,81.5,62.7,58.89,0.98,4.25,
CC(C)Cc1ccc(C(C)C(=O)O)cc1 (stereo unspecified) [IBUPROFEN],,,,,,UI (Rattus norvegicus [6]): 1.95; Activity (Mus musculus [7]): 72.5%; inhibition in vivo at 20 mg/kg (Rattus norvegicus [8]): 46.7%; inhibition in vivo at 20 mg/kg (Rattus norvegicus [9]): 90.1%; inhibition in vivo at 20 mg/kg (Rattus norvegicus [10]): 65.5%; inhibition in vivo at 20 mg/kg (Rattus norvegicus [11]): 80.9%; Activity (Gastric mucosa [12]): 7.51 nmol
Cc1ccc(C(=O)CCc2nnc(-c3ccccc3)o2)cc1,49.3,33.3,,,,
COc1ccc(-c2nnc(CCC(=O)c3ccc(C)cc3)o2)cc1OC,72.6,53.3,62.39,0.87,3.85,
Cc1ccc(C(=O)CCc2nnc(COc3ccc4ccccc4c3)o2)cc1,49.4,24.7,,,,
Cc1ccc(C(=O)CCc2nnc(-c3ccc(Cl)cc3)o2)c(C)c1,72.6,53.3,60.42,0.71,3.26,
Cc1ccc(C(=O)CCc2nnc(Cc3ccccc3)o2)cc1,51.9,24.7,,,,
O=C(CCc1nnc(-c2ccccc2)o1)c1ccccc1,29.4,18.7,,,,
Cc1ccc(C(=O)CCc2nnc(Cc3ccccc3)o2)c(C)c1,50,25.3,,,,
O=C(CCc1nnc(-c2ccc(Cl)cc2)o1)c1ccccc1,81.5,42,63,1.12,5.32,
Cc1ccc(C(=O)CCc2nnc(-c3ccc([N+](=O)[O-])cc3)o2)c(C)c1,69.1,40,47.2,0.87,4.42,
Cc1ccc(C(=O)CCc2nnc(-c3ccc([N+](=O)[O-])cc3)o2)cc1,60.5,52,53.43,0.95,3.95,
